Data taken from article PMC11292830 (ACS Omega, 2024).
Bridges are numbered along the chain shown (N, C = ends). Where no end group is shown, it is not given here.

Legend:
[1] = FRET assay in solution of Cy3- and Cy5-labeled peptides; format: physicochemical; settings: 100 nM Cy3-labeled plus 100 nM Cy5-labeled peptide in PBS, excitation of Cy3 at 490 nm, microplate reader, n = 3
[2] = Differential scanning calorimetry of the oligomers; format: physicochemical; settings: DSC, 10 mg/mL in 20 mM Tris-HCl pH 7.5, 100 mM NaCl, 4 to 110 °C at 1 °C/min, 3 atm, first scan
[3] = Native mass spectrometry of oligomeric state; format: physicochemical; settings: 50 mM ammonium acetate (pH 6.9), native ESI-MS, column bypassed
Outline: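 Intact-mass LC/MS on a QTof instrument fed by UHPLC, with the column bypassed to capture the full oligomer profile. Test compound was in 50 mM ammonium acetate (pH 6.9) under native conditions. Electrospray in positive ionization mode; source temperature 300 °C; ion spray voltage 5500 V. Spectra were inspected over the expected regions for larger oligomers.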

[4] = cited from earlier work

Sequence: LKKLCLKLKKLCKLAG (disulfide 5-12 (inferred)) [LK-3]
- FRET efficiency [1]: 0.36
- melting temperature (Tm2) [2]: 63.8 °C
- oligomeric state by native mass spectrometry [3]: prefers to form oligomers
- molecularity of the oligomer by SEC-MALS [4]: tetramer of dimers
